Reference: publication PMC5086809 (European journal of pharmacology, 2013)

Each molecule was assayed against T1, human GPR119 receptor (G protein-coupled receptor 119) (Homo sapiens, UniProt Q8TDV5) (assay: HTRF cAMP accumulation assay, stable HEK293 cells).
T1 sequence (Q8TDV5 1-335): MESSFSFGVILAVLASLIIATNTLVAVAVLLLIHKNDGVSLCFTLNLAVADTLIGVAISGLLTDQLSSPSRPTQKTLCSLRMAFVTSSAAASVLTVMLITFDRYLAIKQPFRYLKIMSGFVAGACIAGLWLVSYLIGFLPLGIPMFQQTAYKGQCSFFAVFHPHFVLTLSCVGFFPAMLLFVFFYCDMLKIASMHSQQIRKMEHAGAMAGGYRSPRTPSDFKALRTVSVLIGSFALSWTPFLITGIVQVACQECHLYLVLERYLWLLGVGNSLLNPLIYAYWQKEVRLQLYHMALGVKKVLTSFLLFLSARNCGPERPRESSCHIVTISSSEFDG
Type: cell-based
Procedure, shortened: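 HEK293 cells stably transfected with human GPR119, selected in 800 µg/ml geneticin and kept in 400 µg/ml G418. Test compound in DMEM with 2.5% fatty acid-free BSA, 30 min at room temperature. HTRF read (d2-cAMP plus Eu-cryptate anti-cAMP, 2 h, ex 337/em 665 and 620 nm). cAMP taken from a standard curve; EC50 from a sigmoidal fit; five independent experiments.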
With `CC(C)c1noc(C2CCN(c3ncnc(Nc4ccc(S(C)(=O)=O)cc4F)c3[N+](=O)[O-])CC2)n1` [AR231453] the EC50 was 0.011 µM.
Molecule `CCCCC/C=C\C/C=C\C/C=C\CCCCCCC(=O)NCCO` [Dihomo-γ-linolenoyl ethanolamide] has an EC50 of 25.6 µM.
`CC/C=C\C/C=C\C/C=C\C/C=C\C/C=C\C/C=C\CCC(=O)NCCO` [Docosahexaenoyl ethanolamide] was tested, and the EC50 was 63.8 µM.
With `CCCCC/C=C\C/C=C\C/C=C\C/C=C\CCCCCC(=O)NCCO` [Docosatetra-7Z,10Z,13Z,16Z-enoyl ethanolamide] the EC50 was 40.2 µM.
Work on `CC/C=C\C/C=C\C/C=C\C/C=C\C/C=C\CCCC(=O)NCCO` [Eicosapentaenoyl ethanolamide] yielded an EC50 of 65.6 µM.
For `CCCCC/C=C\C/C=C\CCCCCCCC(=O)NCCO` [Linoleoyl ethanolamide], the EC50 was 8.11 µM.
In the case of `CCCCCCCC/C=C\CCCCCCCC(N)=O` [Oleamide], the EC50 is reported as 42.9 µM.
In the case of `CCCCCCCC/C=C\CCCCCCCC(=O)NCCc1ccc(O)c(O)c1` [Oleoyl dopamine], the EC50 is reported as 54.8 µM.
`CCCCCCCC/C=C\CCCCCCCC(=O)NCCO` [Oleoyl ethanolamide] showed an EC50 of 7.65 µM.
`CC(C)(C)OC(=O)N1CCC(OCc2nc(-c3ccncc3)no2)CC1` [PSN632408] showed an EC50 of 7.61 µM.
In the case of `CCCCCCCCCCCCCCCC(=O)NCCO` [Palmitoyl ethanolamide], the EC50 is reported as 10.1 µM.
